# Bioassay records deposited in PubChem BioAssay by Sanford-Burnham Center for Chemical Genomics.
# The list is not random: actives were taken first. Their share in the collection is about 3%.
# SENP8 block-1 – blocks human SENP8 cleavage of Nedd8 substrate; 360,000 compounds, 0.64% hits; inhibition, % at 20 µM; recombinant SENP8, Nedd8 substrate fluorescence; AID 602440; Q96LD8; in the data active = inhibition mostly above about 40%, no sharp cut-off; inactive = mostly below about 27%
# Target sequence (Q96LD8 whole entry, looked up): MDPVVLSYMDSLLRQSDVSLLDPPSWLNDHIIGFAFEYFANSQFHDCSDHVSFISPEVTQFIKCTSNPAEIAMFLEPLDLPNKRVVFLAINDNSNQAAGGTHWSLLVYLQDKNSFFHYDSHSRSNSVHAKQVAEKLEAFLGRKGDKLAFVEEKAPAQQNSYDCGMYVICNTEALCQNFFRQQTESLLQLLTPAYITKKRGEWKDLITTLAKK
# SENP8 block-2 – blocks the human protease SENP8. inhibition, % at 10 µM. AID 2540. 330,000 compounds, 1.2% hits. Q96LD8. purified SENP8, Z-RLRGG-aminoluciferin cleavage, luminescence; in the data active = inhibition above about 50%
# SENP6 block – SENP6 protease inhibition; Q9GZR1; Recombinant SENP6 catalytic domain, aminoluciferin luminescence; inhibition, % at 10 µM; 330,000 compounds, 1.8% hits; AID 2599;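 active = inhibition above about 50% at the single tested dose, limit read from the data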;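 also: plate controls were DMSO wells with enzyme for no effect and DMSO wells lacking enzyme for full effect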
# SENP7 block – inhibitors of human SENP7 protease; 330,000 compounds, 1.5% hits; inhibition, % at 5 µM; AID 434973; recombinant SENP7, Z-RLRGG-aminoluciferin luminescence, 40 min;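 active = inhibition above about 50% at the single test dose, limit read from the data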;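 also: plate controls were DMSO with enzyme for no effect and no enzyme buffer wells for full effect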
# Target sequence (Q9BQF6 706-1050 limits assumed): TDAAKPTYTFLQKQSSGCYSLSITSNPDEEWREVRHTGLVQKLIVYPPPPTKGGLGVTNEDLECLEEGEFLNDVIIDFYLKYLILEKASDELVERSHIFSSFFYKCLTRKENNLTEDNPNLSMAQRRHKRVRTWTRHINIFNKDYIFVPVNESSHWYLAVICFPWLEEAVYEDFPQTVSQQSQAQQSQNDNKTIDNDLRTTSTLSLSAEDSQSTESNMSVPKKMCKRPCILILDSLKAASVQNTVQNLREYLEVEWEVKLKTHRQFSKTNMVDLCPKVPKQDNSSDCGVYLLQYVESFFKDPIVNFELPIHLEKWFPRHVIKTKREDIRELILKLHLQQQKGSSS
# UBC13 inh – blocks human UBC13 polyubiquitin chain formation; inhibition, % at 20 µM; P61088; TR-FRET; 330,000 compounds, 0.47% hits; AID 485273; in the data active = inhibition above about 45%, passing the limit was not always enough
# Apaf1 inhib – blocks human Apaf-1 apoptosome activity. reconstituted apoptosome caspase-3 activity, DEVD-Rh110 fluorescence. inhibition, % at 20 µM. 330,000 compounds, 0.71% hits; active = inhibition of at least 40% at 20 µM;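 also: plate controls were DMSO wells for no effect and DEVD-CHO caspase inhibitor wells for full effect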
#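 System: reconstituted apoptosome with Apaf-1, cytochrome c, caspase-9, procaspase-3, dATP; Signal: Rh110 fluorescence intensity; Schedule: 30 min compound preincubation, 50 min activation, room temperature; Reagent: cytochrome c trigger plus (Z-DEVD)2-Rh110 caspase-3 substrate.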
# SENP8 confirm – confirmation of human SENP8 protease inhibitors; shares compounds with SENP7 block; Recombinant SENP8, Z-RLRGG-aminoluciferin luminescence, 60 min; inhibition, % at 12.5 µM; 6,200 compounds, 40% hits; AID 488912;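 active = mean inhibition across replicates above about 50%, limit read from the data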
# SENP6 conf – confirmation of human SENP6 protease inhibitors; AID 488915; shares compounds with SENP7 block; 6,200 compounds, 58% hits; inhibition, % at 12.5 µM; recombinant SENP6, Z-RLRGG-aminoluciferin luminescence
# SENP7 confirm – confirmation of human SENP7 protease inhibitors; recombinant SENP7, Z-RLRGG-aminoluciferin luminescence, 40 min; inhibition, % at 12.5 µM; AID 488917; shares compounds with SENP7 block; 6,200 compounds, 69% hits
# Casp3 select – selectivity test for SENP inhibitors: human caspase-3 inhibition | 6,200 compounds, 60% hits | AID 488918 | purified caspase-3, Z-DEVD-aminoluciferin luminescence, 60 min | shares compounds with SENP7 block | inhibition, % at 12.5 µM;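 active = mean inhibition above about 50%, limit read from the data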;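 also: plate controls were enzyme with DMSO for no effect and wells without caspase-3 for full effect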
# SENP luc ctr – counter-screen for SENP inhibitors: luminescence interference; shares compounds with SENP7 block; Pre-incubated SENP8/Z-RLRGG-aminoluciferin, luciferase luminescence interference; inhibition, % at 12.5 µM; AID 488919; 6,200 compounds, 39% hits;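 active = mean inhibition above about 50% when retested at one dose, limit read from the data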;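 also: plate controls were DMSO wells with completed reaction for no effect and substrate without enzyme for full effect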
# * = called active by the depositor; ? = inconclusive; / = not tested or not shown.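 The calls were made as follows, unless noted: active = mean inhibition above about 50% in the one-dose retest (limit read from the data); inactive = the rest.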
SMILES,SENP8 block-1,SENP8 block-2,SENP6 block,SENP7 block,UBC13 inh,Apaf1 inhib,SENP8 confirm,SENP6 conf,SENP7 confirm,Casp3 select,SENP luc ctr
O=C(Nc1sc2c(c1C(=O)O)CCCC2)c1cccc(Cl)c1,-18,91*,92*,38,-8,15,96*,96*,99*,87*,96*
COc1ccc(N/C=C/C(=O)c2ccccc2)cc1,-25,95*,94*,96*,0,-9,-21,93*,103*,97*,32
O=C(O)c1cc(-c2ccc(O)cc2)nc2ccccc12,/,3,9,-1,5,-22,/,/,/,/,/
CC1(C)CC(=O)C(C=NCC2CCN(C(=S)Nc3cccc(Cl)c3)CC2)=C(O)C1,14,-4,-8,7,9,6,/,/,/,/,/
CCOC(=O)C1(C)CCN1C(=O)c1ccc(C#N)cc1 (centres undefined),13,/,/,/,/,/,/,/,/,/,/
Cc1ccc(/C=N/c2sc3c(c2C#N)CCC3)o1,16,90*,93*,91*,-4,5,5,84*,94*,36,52*
COc1ccc(C(=O)/C=C/Nc2cc(C)ccn2)cc1,-319,95*,95*,95*,-6,-165,12,99*,103*,96*,47
COc1ccccc1C(=O)Nc1nnc(SCC(=O)Nc2ccc3c(c2)oc2ccccc23)s1,-95,22,34,74*,-6,15,19,-7,12,14,-1
Cc1cccc(N=Nc2ccc(O)c3ncccc23)c1,37,33,69*,26,-168,10,-15,-2,9,48,1
Cc1ccc(N/C=C/C(=O)c2ccccc2)cc1Br,-153,45,63*,83*,-4,5,4,4,6,23,11
O=C(O)c1cccnc1SCC(=O)N1CCCc2ccccc21,6,-3,-8,1,-4,-18,/,/,/,/,/
Cc1ccccc1-c1noc(-c2ccc(O)cc2)n1,17,99*,98*,101*,7,9,99*,100*,102*,98*,97*
CN(Cc1cccc(C(F)(F)F)c1)C(=O)C1CCC(=O)N(CC2CCCCC2)C1 (centres undefined),14,2,-4,3,8,13,/,/,/,/,/
N#CC1=C(N)SC(N)=C(C#N)C1c1cccc(O)c1,-35,3,-12,4,?,1,/,/,/,/,/
CCOC(=O)Cc1csc(N/N=C/c2ccccc2)n1,-45,23,45,42,3,-1,/,/,/,/,/
O=C1C2C3C=CC(CC3)C2C(=O)N1/N=C/c1ccc(O)c(O)c1 (centres undefined),22,-11,-8,4,-3,-7,/,/,/,/,/
CC(C)c1ccc2oc3nc(N)c(C(=O)O)cc3c(=O)c2c1,/,96*,97*,101*,6,1,98*,99*,102*,97*,91*
Oc1[nH]c2ccccc2c1N=Nc1ccccc1Cl,22,/,/,/,/,/,/,/,/,/,/
Cc1ccccc1Nc1nc(N)c2ccccc2n1,-230,91*,3,95*,-8,-15,94*,95*,102*,97*,95*
C=CCC[C@H](Cc1ccc(F)cc1)C(=O)OC[C@H](Cc1c[nH]c2ccccc12)NC(=O)[C@@H](CC=C)CC(=O)NCCO,14,0,-11,-9,38,12,/,/,/,/,/
Cn1c(=N)n(CC(=O)c2ccc(Br)s2)c2ccccc21,-62,4,10,1,2,3,/,/,/,/,/
O=C(Nc1ccccc1)c1ccc(NC(=O)C2CC2)cc1,2,33,58*,62*,-3,4,-28,2,67*,64*,-9
CCOC(=O)C1=CCN(S(=O)(=O)c2ccc(Cl)cc2)C1c1cccc(C)c1 (centres undefined),24,/,/,/,/,/,/,/,/,/,/
COc1ccc(C(=O)Nc2cccc(C(=O)O)c2)cc1S(=O)(=O)N1CCCC1,3,36,51*,54*,5,6,38,36,73*,16,9
CC(C)CN(C(=O)COc1ccc2ccc(=O)oc2c1)C1CCS(=O)(=O)C1 (centres undefined),-264,4,-7,5,14,3,/,/,/,/,/
SMILES,SENP8 block-1,SENP8 block-2,SENP6 block,SENP7 block,UBC13 inh,Apaf1 inhib,SENP8 confirm,SENP6 conf,SENP7 confirm,Casp3 select,SENP luc ctr
Nc1ccc2nc(-c3ccccc3)cnc2c1,-369,52*,67*,42,-41,10,41,68*,88*,74*,71*
CC(C)CN(C(=O)COC(=O)C(C)N1C(=O)c2ccccc2C1=O)c1c(N)n(Cc2ccccc2)c(=O)[nH]c1=O (centres undefined),3,7,-2,-2,-1,6,/,/,/,/,/
COc1cccc(NC(=O)c2ccc(NC(=O)C(C)C)cc2)c1,9,55*,73*,75*,2,-1,13,56*,85*,74*,0
c1ccc(N=Nc2ccc3cccccc2-3)cc1,24,45,54*,68*,-82,14,56*,68*,86*,34,49
O=C(Nc1sc2c(c1C(=O)O)CCC2)c1ccccc1,-59,94*,88*,92*,0,10,46,99*,103*,97*,85*
O=C(Nc1nnc(CCc2ccccc2)s1)c1cccc(F)c1,1,8,44,61*,-1,12,-1,-1,13,21,8
Cc1nc2oc3ccc(Cl)cc3c(=O)c2cc1C(=O)O,-114,70*,79*,79*,4,-6,82*,81*,96*,94*,76*
Nc1ccc(/C=C/c2ccc3ncccc3c2)cc1,-273,52*,60*,74*,-8,4,46,57*,80*,49,11
Cn1sc(NC(=O)c2cccc(Cl)c2)nc1=O,9,65*,69*,70*,8,-11,11,72*,92*,82*,72*
CCOc1ccc(Cl)cc1-c1cc(C(=O)NCCc2ccncc2)[nH]n1,7,/,/,/,/,/,/,/,/,/,/
CN(C)c1ccc(C(=O)/C=C/c2ccccc2)cc1,9,63*,84*,79*,-10,2,27,17,56*,30,45
COc1ccc(C(C)(O)c2nc(-c3ccoc3)cs2)cc1 (centres undefined),-1,/,/,/,/,/,/,/,/,/,/
COc1ccc(NC(=O)CC2Nc3cc(C)c(C)cc3NC2=O)c([N+](=O)[O-])c1 (centres undefined),24,0,-6,-5,-53,16,/,/,/,/,/
